Laboratory results published in ChEMBL document CHEMBL1122685, “Identification of an acridine photoaffinity probe for trypanocidal action” (1984).

Key:
Assay type in all cases: functional
Trypanosoma brucei [1] = test: Trypanocidal activity against Trypanosoma brucei, exposur of parasites to compound prior to injection into mice at 10 e-6 M concentration in presence of light; design: unit: days
Procedure, shortened: (§1)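 DEAE-purified T. brucei EATRO 110 at 5×10^6/mL in TSG was mixed with drug at the final concentration by gentle rotation for 10 min. Samples were light-activated for 10 min under a 30W fluorescent lamp 4 cm above. 5×10^5 treated parasites in 0.1 mL were injected ip into Swiss mice, five per group. Survival was scored daily for 30 days and reported as mean days ±SD, with untreated controls.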

Trypanosoma brucei [2] = test: Trypanocidal activity against Trypanosoma brucei, exposure of parasites to compound prior to injection into mice at 10 e-5 M concentration in dark conditions
Procedure, shortened: (§2)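 T. brucei EATRO 110 was separated from blood on DEAE-cellulose and washed in Tris-saline-glucose (TSG). Parasites at 5×10^6/mL in TSG were gently rotated 10 min with drug at the final concentration, kept dark under a red safelight until injection. Swiss mice, five per group, received 5×10^5 parasites ip in 0.1 mL. Read-out was mean days survival ±SD over 30 days, against untreated-parasite controls.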

Trypanosoma brucei [3] = test: Trypanocidal activity against Trypanosoma brucei, exposure of parasites to compound prior to injection into mice at 10 e-5 M concentration in presence of light; design: unit: days; procedure, shortened: as §1
Trypanosoma brucei [4] = test: Trypanocidal activity against Trypanosoma brucei, exposure of parasites to compound prior to injection into mice at 10 e-6 M concentration in dark conditions; procedure, shortened: as §2
Trypanosoma brucei [5] = test: Compound is evaluated for trypanocidal activity against Trypanosoma brucei, by exposing the parasites directly to compound prior to injection to mice at 10 e-7 M concentration in presence of light; design: unit: days; procedure, shortened: as §1
Trypanosoma brucei [6] = test: Compound is evaluated for trypanocidal activity against Trypanosoma brucei, by exposing the parasites directly to compound prior to injection to mice at 10 e-7 M concentration in dark conditions; design: unit: days; procedure, shortened: as §2
Trypanosoma brucei [7] = test: Trypanocidal activity against Trypanosoma brucei, exposure of parasites to compound prior to injection into mice at 10 e-4 M concentration in dark conditions; procedure, shortened: as §2
Trypanosoma brucei [8] = test: Compound is evaluated for trypanocidal activity against Trypanosoma brucei, by exposing the parasites directly to compound prior to injection to mice at 10 e-6 M concentration (pre) in presence of light.
Procedure, shortened: (§3)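 Compound was irradiated 1 h before contact with T. brucei EATRO 110 (5×10^6/mL in TSG, final drug concentration). After 10 min gentle rotation, the mixture was irradiated again for 10 min under a 30W fluorescent lamp at 4 cm. 5×10^5 parasites in 0.1 mL were given ip to five Swiss mice per group. Read-out was mean days survival ±SD over 30 days, with untreated controls.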

Trypanosoma brucei [9] = test: Trypanocidal activity against Trypanosoma brucei, exposure of parasites to compound prior to injection into mice at 10 e-4 M concentration in presence of light; design: unit: days; procedure, shortened: as §1
Trypanosoma brucei [10] = test: Compound is evaluated for trypanocidal activity against Trypanosoma brucei, by exposing the parasites directly to compound prior to injection to mice at 10 e-5 M concentration (pre) in dark conditions
Procedure, shortened: (§4)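 Drug was preirradiated 1 h with visible light, then added at the final concentration to T. brucei EATRO 110 (5×10^6/mL in TSG) and rotated 10 min. The parasites were then kept dark with a red safelight. Swiss mice, five per group, were injected ip with 0.1 mL holding 5×10^5 parasites. Mean days survival ±SD was scored over 30 days against untreated-parasite controls.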

Trypanosoma brucei [11] = test: Compound is evaluated for trypanocidal activity against Trypanosoma brucei, by exposing the parasites directly to compound prior to injection to mice at 10 e-5 M concentration (pre) in presence of light; procedure, shortened: as §3
Trypanosoma brucei [12] = test: Compound is evaluated for trypanocidal activity against Trypanosoma brucei, by exposing the parasites directly to compound prior to injection to mice at 10 e-6 M concentration (pre) in dark conditions; procedure, shortened: as §4
Trypanosoma brucei [13] = test: Compound is evaluated for trypanocidal activity against Trypanosoma brucei, by exposing the parasites directly to compound prior to injection to mice at 10 E-6 M concentration in presence of light; procedure, shortened: as §1
Trypanosoma brucei [14] = test: Compound is evaluated for trypanocidal activity against Trypanosoma brucei, by exposing the parasites directly to compound prior to injection to mice at 10 E-5 M concentration in dark conditions; procedure, shortened: as §2
Trypanosoma brucei [15] = test: Compound is evaluated for trypanocidal activity against Trypanosoma brucei, by exposing the parasites directly to compound prior to injection to mice at 10 E-4 M concentration in dark conditions; procedure, shortened: as §2
Trypanosoma brucei [16] = test: Compound is evaluated for trypanocidal activity against Trypanosoma brucei, by exposing the parasites directly to compound prior to injection to mice at 10 E-6 M concentration in dark conditions; procedure, shortened: as §2
Trypanosoma brucei [17] = test: Compound is evaluated for trypanocidal activity against Trypanosoma brucei, by exposing the parasites directly to compound prior to injection to mice at 10 E-5 M concentration in presence of light; procedure, shortened: as §1
Trypanosoma brucei [18] = test: Compound is evaluated for trypanocidal activity against Trypanosoma brucei, by exposing the parasites directly to compound prior to injection to mice at 10 E-4 M concentration in presence of light; procedure, shortened: as §1
Trypanosoma brucei [19] = test: Compound is evaluated for trypanocidal activity against Trypanosoma brucei, by exposing the parasites directly to compound prior to injection to mice at 10 e-5 M concentration in presence of light; procedure, shortened: as §1

Compound	Activity (Trypanosoma brucei [1])	Activity (Trypanosoma brucei [2])	Activity (Trypanosoma brucei [3])	Activity (Trypanosoma brucei [4])	Activity (Trypanosoma brucei [5])	Activity (Trypanosoma brucei [6])	Mean survival time of infected mice (days) (Trypanosoma brucei [7])	Mean survival of mice (days) (Trypanosoma brucei [8])	Activity (Trypanosoma brucei [9])	Activity (Trypanosoma brucei [10])	Activity (Trypanosoma brucei [11])	Activity (Trypanosoma brucei [12])	Activity (Trypanosoma brucei [13])	Activity (Trypanosoma brucei [14])	Activity (Trypanosoma brucei [15])	Activity (Trypanosoma brucei [16])	Activity (Trypanosoma brucei [17])	Activity (Trypanosoma brucei [18])	Activity (Trypanosoma brucei [19])
Nc1ccc2c(N)c3ccccc3nc2c1	17.4	8.1	30	5	15	5.2	30	27.8	30	–	–	–	–	–	–	–	–	–	–
[N-]=[N+]=Nc1ccc2cc3ccc(N)cc3nc2c1	11.2	5.5	12.7	4.6	5.9	5.7	8.3	5.4	30	5.2	5.2	–	–	–	–	–	–	–	–
C[n+]1c2cc(N)ccc2cc2ccc(N=[N+]=[N-])cc21.[Cl-]	30	18.2	30	6.9	30	6.4	30	5.5	30	–	–	6.3	–	–	–	–	–	–	–
[N-]=[N+]=Nc1ccc2nc3ccccc3c(N)c2c1	11.6	5.4	30	4.8	6	4.6	9.8	4.6	30	–	–	–	–	–	–	–	–	–	–
[N-]=[N+]=Nc1ccc2cc3ccc(N=[N+]=[N-])cc3nc2c1	–	–	–	–	–	–	6	–	5.5	–	–	–	–	–	–	–	–	–	–
C[n+]1c2cc(N=[N+]=[N-])ccc2cc2ccc(N=[N+]=[N-])cc21.[Cl-]	8.2	6	26.6	5.8	5.6	5.4	30	5.4	30	–	–	–	–	–	–	–	–	–	–
C[n+]1c2ccccc2cc2cc(N=[N+]=[N-])ccc21.[Cl-]	5.5	14.5	13.9	4.4	4.2	4.8	30	4.8	30	–	–	–	–	–	–	–	–	–	–
[N-]=[N+]=Nc1ccc2c(N)c3ccccc3nc2c1	7.6	6.3	14.2	5.8	–	–	25.3	–	26.8	–	5.2	–	–	–	–	–	–	–	–
C[n+]1c2ccccc2c(N)c2ccccc21.[Cl-]	5.8	5.4	21	4.2	–	–	30	6.2	30	–	–	–	–	–	–	–	–	–	–
C[n+]1c2ccccc2cc2ccc(N=[N+]=[N-])cc21.[Cl-]	8.6	6.6	30	5.4	–	–	30	5	30	4.4	5.8	4.7	–	–	–	–	–	–	–
C[n+]1c2ccccc2c(N=[N+]=[N-])c2ccccc21.[Cl-]	6.8	3.6	20	5	6.2	5.2	30	8.6	30	–	–	–	–	–	–	–	–	–	–
C[n+]1c2ccccc2cc2cc(N)ccc21.[Cl-]	6	5.8	6.8	3.6	–	–	30	–	30	–	–	–	–	–	–	–	–	–	–
Nc1cccc2nc3ccccc3c(N)c12	–	–	–	–	–	–	–	–	–	–	–	–	4.6	4.6	30	5.4	5.6	30	–
[N-]=[N+]=Nc1ccc(Nc2c3ccccc3nc3ccccc23)cc1	5.8	4	30	4.4	–	–	4.8	–	30	–	–	–	–	–	–	–	–	–	–
C[n+]1c2ccccc2cc2c(N)cccc21.[Cl-]	4.2	4.6	6.4	4	–	–	30	–	30	–	–	–	–	–	–	–	–	–	–
C[n+]1c2ccccc2cc2ccc(N)cc21.[Cl-]	30	14.2	–	6.9	12.4	4.6	30	15.5	–	–	–	–	–	–	–	–	–	–	30
Nc1c2ccccc2nc2cccc([N+](=O)[O-])c12	5.8	25.4	30	4.4	–	–	30	–	30	–	–	–	–	–	–	–	–	–	–
Nc1ccc(Nc2c3ccccc3nc3ccccc23)cc1	4.4	5	6.4	5.4	–	–	30	–	30	–	–	–	–	–	–	–	–	–	–
CC[n+]1c(-c2ccccc2)c2cc(N=[N+]=[N-])ccc2c2ccc(N)cc21.[Cl-]	30	–	–	4.6	27.4	4	–	–	–	–	–	–	–	–	–	–	–	–	–
[N-]=[N+]=Nc1c2ccccc2nc2cccc([N+](=O)[O-])c12	6	10	30	4.2	5	5.4	30	4	30	–	–	–	–	–	–	–	–	–	–
C[n+]1c2ccccc2cc2c(N=[N+]=[N-])cccc21.[Cl-]	–	6.4	4.8	–	–	–	4.4	–	4.8	–	–	–	–	–	–	–	–	–	–
[N-]=[N+]=Nc1c2ccccc2nc2ccccc12	30	30	30	5	4	4.6	30	4.2	30	–	–	–	–	–	–	–	–	–	–
C[n+]1c2cc(N)ccc2cc2ccc(N)cc21.[Cl-] [EUFLAVINE]	30	30	30	6.9	17.8	6.3	30	30	–	–	–	7.8	–	–	–	–	–	–	–
CN(C)CCCNc1c2ccccc2nc2cccc([N+](=O)[O-])c12 [NITRACRINE]	22.9	5.7	30	5.7	6.6	6	30	10.4	30	–	–	–	–	–	–	–	–	–	–
